Compound activity (PubChem BioAssay)
Rows were chosen to be rich in hits. Some 1.2% of all compounds tested hit in one or more screens of this group.
MsrA act: bovine methionine sulfoxide reductase A activation | purified bovine MsrA, absorbance read-out | activation, % at 10.6 µM | 360,000 compounds, 0.3% hits | AID 602163; in the data active means activation above about 7.5%;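 further: 0% = vehicle and 100% = reference activator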
MsrA inhibitor: inhibitors of bovine MsrA | 360,000 compounds, 0.75% hits | purified bovine MsrA, absorbance read-out | inhibition, % at 15.5 µM; in the data active means inhibition above about 4.5%;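 further: 0% = vehicle wells with enzyme and 100% = reference inhibitor wells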
procasp3 activ: activates human procaspase-3. 330,000 compounds, 0.11% hits. recombinant procaspase-3 D3A, Ac-DEVD-pNA absorbance 405 nm. AID 463141. activation, % at 8.5 µM. P42574;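 active means activation above the mean of all tested compounds plus 3 SD, cut at about 21% in these data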;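 further: 0% = DMSO alone and 100% = DMSO wells spiked with extra 5 µM PC-3 D3A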
Target sequence (P42574 whole entry D9A/D28A/D175A): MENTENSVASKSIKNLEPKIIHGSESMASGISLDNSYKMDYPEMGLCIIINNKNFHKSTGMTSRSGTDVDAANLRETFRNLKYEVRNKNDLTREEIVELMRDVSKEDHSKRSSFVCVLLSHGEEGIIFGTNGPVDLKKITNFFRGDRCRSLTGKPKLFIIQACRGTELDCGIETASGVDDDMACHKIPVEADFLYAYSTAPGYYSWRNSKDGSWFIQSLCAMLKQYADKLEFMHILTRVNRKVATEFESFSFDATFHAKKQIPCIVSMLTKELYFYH
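assay system = Procaspase-3 D3A mutant | signal = absorbance at 405 nm, 0 and 120 min | times = 1 h preincubation plus 2 h reaction at 25 °C | repeats = single replicate | read-out = % activation between DMSO and enzyme-spiked controls | medium = Zinc-free HEPES saline buffer with Triton X-100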
Bfl-1 A1 inh: inhibitors of the anti-apoptotic protein A1, read as caspase activation. MEF A1-2A-BIM cells, Caspase-Glo 3/7 luminescence, 3 h; percent of clofoctol response, vehicle zero. caspase activation, % (concentration not given with the values). 330,000 compounds, 0.066% hits. AID 2462;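 active means over half of replicate activation scores above 10%, or exactly half above 10 with the replicate mean above 10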
procasp7 counter: counter-screen: procaspase-7 (human) activation. 330,000 compounds, 0.093% hits. activation, % at 8.5 µM. P55210. recombinant procaspase-7, Ac-DEVD-pNA absorbance 405 nm; D23A/D198A/D206A triple mutant, cannot self-cleave; scale: DMSO 0, 5 µM enzyme 100;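 active means percent activation above the screen-wide mean plus 3 SD, cut at about 25% in these data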
Target sequence (P55210 whole entry D23A/D198A/D206A): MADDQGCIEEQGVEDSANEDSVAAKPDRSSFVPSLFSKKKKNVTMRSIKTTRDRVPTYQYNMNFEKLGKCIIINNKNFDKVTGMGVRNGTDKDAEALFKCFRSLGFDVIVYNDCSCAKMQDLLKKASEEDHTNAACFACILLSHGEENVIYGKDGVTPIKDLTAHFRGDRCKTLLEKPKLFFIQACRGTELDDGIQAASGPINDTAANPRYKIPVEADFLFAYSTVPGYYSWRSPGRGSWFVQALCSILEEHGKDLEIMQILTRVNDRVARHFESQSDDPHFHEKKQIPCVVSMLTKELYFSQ
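Replicates: singlicate. Assay system: Procaspase-7 triple mutant (PC-7 D3A). Signal: 405 nm absorbance of p-nitroaniline. Times: 1 h preincubation, 2 h reaction. Buffer or medium: Zinc-free HEPES pH 7.4 with 300 mM NaCl, 0.01% Triton X-100. Also added: DEVD-pNA substrate. Benchmarks: DMSO wells as 0%, DMSO with 5 µM added PC-7 as 100%.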
The depositor's hits bear a star; nt = no result shown.

SMILES	MsrA act	MsrA inhibitor	procasp3 activ	Bfl-1 A1 inh	procasp7 counter
Nc1ccccc1O	9.4*	nt	-8.9	-0.5	-5.0
O=C(NCC(c1ccccc1Cl)N1CCCC1)c1ccc(N2CCCC2=O)cc1 (configuration not stated)	0.5	0.0	nt	nt	nt
CC(C)(C)n1nc(C2CC2)cc1NC(=O)Nc1ccccc1	nt	0.9	nt	nt	nt
Cc1cc(C)cc(C(=O)NCC(=O)N2CCC(C(N)=O)CC2)c1	-1.6	0.3	0.6	0.8	8.2
CC(C)c1ccc(/C=C2\SC(N3CCCC3)=NC2=O)cc1	-1.7	3.2	-4.8	2.6	-4.0
O=C(CNc1cccc(C(F)(F)F)c1)N/N=C/c1cn(-c2ccccc2)nc1-c1ccccc1	-8.1	4.6*	4.9	0.3	5.8
O=C(N[C@H](Cc1ccccc1)C(=O)NCc1ccc(OC(F)(F)F)cc1)[C@H]1O[C@@H](n2ccc(=O)[nH]c2=O)[C@H](O)[C@@H]1O	nt	3.7	nt	nt	nt
CSC[C@@H]1NC(=S)N(c2ccc(C)cc2)C1=O	-5.6	1.4	3.6	23.2*	-1.5
COc1ccccc1C(=O)N=Nc1c(O)[nH]c2ccc([N+](=O)[O-])cc12	-5.8	0.6	nt	nt	nt
COCc1cc(Sc2cccc(Cl)c2Cl)nc(-c2ccccc2)n1	22.7*	-1.2	-4.0	-1.1	-1.7
Oc1[nH]c2ccc(Br)cc2c1N=NC(=S)Nc1ccc(F)cc1	-1.9	0.6	-12.0	3.5	-18.4
CCOC(=O)CS(=O)(=O)c1nc(-c2ccccc2)cc(C(F)(F)F)n1	-8.8	1.2	1.4	8.7*	-3.7
CCN1CCN(C(=O)C2=CC(c3ccc(C)cc3)=NS(=O)(=O)N2C)CC1	-2.4	3.1	-3.9	0.1	3.0
O=C(NCC1CCN(C(=O)C(=O)c2cccs2)CC1)c1ccncc1	nt	0.4	nt	nt	nt
CN(C)CCCN(C(=O)/C=C/c1cccs1)c1nc2ccc(F)cc2s1	-8.9	0.6	-3.2	-0.1	-5.9
CS(=O)(=O)c1nc(-c2cccs2)cc(C(F)(F)F)n1	nt	nt	-5.2	8.2*	-13.0
COC(=O)c1cc(C)nc(N)c1C#N	-3.4	-0.3	3.9	0.6	6.6
Cc1ccsc1/C=N/Nc1ncc(Cl)cc1Cl	-3.2	2.7	2.8	-9.0	1.6
CCOC(=O)C(=CNc1ccc2c(c1)CCN2C(C)=O)C(=O)OCC	-4.8	4.9*	-2.1	-0.8	4.3
COc1cc(C[C@H](C)[C@H](C)Cc2ccc3c(c2)OCO3)ccc1O	16.4*	nt	0.1	0.9	3.0
COC(=O)c1ccc2c(=O)n(Cc3ccc4c(c3)OCO4)c(=S)[nH]c2c1	-0.9	-0.1	-0.5	6.3*	2.8
Cc1ccc(C(=O)Cc2nc3ccccc3[nH]2)cc1	-7.3	1.1	-4.8	-1.3	12.8
C=CCc1cccc2cc(C(=O)Nc3ccccc3C(=O)O)c(=O)oc12	-2.9	4.9*	nt	nt	nt
Cc1snc(S(=O)(=O)/C(C#N)=N/Nc2ccc(C(F)(F)F)cc2)c1C#N	0.6	4.6*	-6.9	0.2	-6.8
CN(c1ccc(OCC(=O)NC2CCC(O)CC2)cc1)S(=O)(=O)c1ccc(Cl)cc1 (configuration not stated)	1.3	-0.8	8.6	14.7*	5.3
SMILES	MsrA act	MsrA inhibitor	procasp3 activ	Bfl-1 A1 inh	procasp7 counter
COc1ccc(-n2sc3ccc(F)cc3c2=O)cc1	12.4*	-0.5	-22.1	-10.6	-21.7
O=C(N/N=C/c1ccc([N+](=O)[O-])cc1)c1cc(-c2ccc3c(c2)OCO3)n[nH]1	-11.2	-1.6	3.2	-0.7	1.7
COc1ccc(C(=O)NC(=S)NCc2cccnc2)cc1Cl	-1.1	0.5	-0.2	-0.1	0.2
CN(C)c1ccc(-c2nnc(-c3ccccc3F)o2)cc1	4.0	4.6*	-4.0	-6.5	-0.8
O=S1(=O)c2ccc(Br)cc2OC2CCCC[C@@H]2N1Cc1ccccc1 (some centres not stated)	nt	0.1	nt	nt	nt
COc1cccc(C2C(C(=O)Nc3nc4ccccc4s3)=C(C)NC3=C2C(=O)CC(C)(C)C3)c1OC (configuration not stated)	-10.8	-0.1	45.1*	-1.6	22.7
CC(=O)Nc1ccc(S(=O)(=O)C(C#N)c2nc3ccccc3nc2NCCCO)cc1 (configuration not stated)	-6.3	4.6*	-3.7	0.7	-1.0
COc1cc(/C=N/NC(=O)c2sc(N)c(C#N)c2C)ccc1O	-15.8	8.4*	-0.4	-1.1	9.2
O=[N+]([O-])c1ccc(N2N=C(c3ccco3)CC2c2ccccc2)cc1 (configuration not stated)	-9.6	-0.4	-40.4	-1.7	-21.6
CC(OC(=O)CCOc1ccccc1)C(=O)Nc1ccc(Cl)cn1 (configuration not stated)	-15.2	0.9	-1.1	-0.6	-1.5
COC(=O)[C@@H](N[C@H](/C=C/c1ccccc1)[C@@H](O)Cc1ccccc1)c1ccccc1	nt	-0.7	nt	nt	nt
c1ccc(C[C@H]2CN=C(Nc3ccccc3)N2CC2CCCC2)cc1	-8.9	0.3	nt	nt	nt
CCCCn1c(/C=N/Nc2nc3ccccc3[nH]2)nc2ccccc21	-0.7	1.2	25.4*	-0.4	2.3
CN1CCN(C(=O)c2c(NC(=O)c3ccco3)sc3c2CCC(C(C)(C)C)C3)CC1 (configuration not stated)	-3.5	-0.7	3.6	0.1	4.3
Cc1ccc(C(=O)OCC(=O)NC2CCCC2)cc1	-0.1	-0.3	9.5	0.4	4.1
O=C(/C=C/c1ccc2c(c1)OCO2)N1CCN(c2n[nH]c(=O)[nH]c2=O)CC1	0.0	4.6*	4.3	0.2	4.2
CCc1cc2c(=O)c(-c3cnn(-c4ccccc4)c3)c(C)oc2cc1OCC(=O)Nc1cccc(C)c1	-2.2	1.0	0.7	7.9*	7.8
CCSC1=NCCN1S(=O)(=O)c1ccc(NC(C)=O)cc1	-4.0	-0.3	1.7	-0.1	-0.7
CC(=O)Nc1cccc(C(=O)N2CCC(n3nccc3NC(=O)CC(C)C)CC2)c1	-5.1	0.5	-1.4	0.3	0.5
CC(C)C(=O)Nc1ccc(S(=O)(=O)Nc2nccc(/C=C/c3ccccc3)n2)cc1	-4.4	4.6*	7.2	0.1	-1.6
COc1cc(/C=C/C(=O)OC(C)C(=O)Nc2c(C)n(C)n(-c3ccccc3)c2=O)ccc1OCC#N (configuration not stated)	-8.7	4.6*	8.5	0.5	-3.2
O=C1C(Cl)=C(NCCN2CCCCC2)C(=O)c2ccccc21	17.9*	nt	5.2	-0.4	-1.2
CCCCNC(=O)CCSc1nc2nc(C)cc(C)n2n1	8.0*	nt	0.2	-0.2	-7.0
O=c1c(C=NCC2CCCO2)c(-c2ccccc2)[nH]n1-c1ccc([N+](=O)[O-])cc1 (configuration not stated)	-3.2	0.2	-2.2	-0.4	2.1
COC(=O)c1ccc2c(c1O)C(=O)c1ccccc1C2=O	9.3*	0.2	-6.2	-5.9	-7.5
